Laboratory results reported in ChEMBL document CHEMBL1141957, “Screening of electrophilic compounds yields an aziridinyl peptide as new active-site directed SARS-CoV main protease inhibitor” (Bioorg Med Chem Lett, 2005).

Columns and labels:
[1] = molecular target: Replicase polyprotein 1a (Severe acute respiratory syndrome-related coronavirus) (UniProt P0C6U8); experiment: Inhibition of Mpro in SARS-CoV at 100uM
[2] = molecular target: Replicase polyprotein 1a (Severe acute respiratory syndrome-related coronavirus) (UniProt P0C6U8); experiment: Inhibition of Mpro in SARS-CoV at 100 uM in FRET-based assay
Summary of the method: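 Fluorimetric read-out: SARS-CoV Mpro cleavage of a FRET-pair-labeled peptide substrate. Percent inhibition reported as the mean of at least 2 independent assays.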

[3] = molecular target: Replicase polyprotein 1a (Severe acute respiratory syndrome-related coronavirus) (UniProt P0C6U8); experiment: Inhibition of Mpro in SARS-CoV at 100 uM in HPLC assay
[4] = molecular target: Procathepsin L (Homo sapiens, UniProt P07711); experiment: Inhibitory activity against cathepsin L
Procathepsin L, sequence (P07711 whole entry): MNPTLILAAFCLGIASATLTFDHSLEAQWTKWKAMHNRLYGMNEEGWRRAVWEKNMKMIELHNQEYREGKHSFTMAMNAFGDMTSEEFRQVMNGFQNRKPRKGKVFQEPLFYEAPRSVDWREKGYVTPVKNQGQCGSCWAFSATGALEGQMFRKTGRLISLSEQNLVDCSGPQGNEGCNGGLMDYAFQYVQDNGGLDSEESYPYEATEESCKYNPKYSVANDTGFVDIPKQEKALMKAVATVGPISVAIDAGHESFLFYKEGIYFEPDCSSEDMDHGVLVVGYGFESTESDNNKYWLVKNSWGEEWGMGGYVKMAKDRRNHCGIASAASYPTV

| SMILES | inhibition [1] | inhibition [2] | other results |
| --- | --- | --- | --- |
| CCOC(=O)N1C(C)C1(C(=O)OC)C(=O)OC (stereo unspecified) | < 10% |  |  |
| CCOC(=O)C1C(C)N1Cc1ccccc1 (stereo unspecified) | < 10% |  |  |
| C[C@@H]1O[C@@H]1C(=O)N[C@@H](Cc1ccccc1)C(=O)OCc1ccccc1 |  | 28% |  |
| COC(=O)CN1CC1C(=O)N[C@@H](Cc1ccccc1)C(=O)OC (stereo partly specified) | < 10% |  |  |
| C[C@H]1[C@@H](C(=O)N[C@@H](Cc2ccccc2)C(=O)OCc2ccccc2)N1Cc1ccccc1 (stereo partly specified) |  | 24% |  |
| C[C@H]1O[C@H]1C(=O)N[C@@H](Cc1ccccc1)C(=O)O | < 10% |  |  |
| CCOC(=O)[C@H]1N[C@@H]1C(=O)N[C@H](C(=O)OCc1ccccc1)[C@@H](C)CC | < 10% |  |  |
| CCOC(=O)[C@H]1[C@H](C(=O)OCC)N1C(=O)[C@@H]1CCCN1C(=O)[C@H](CC(C)C)NC(=O)OC(C)(C)C |  | 16% |  |
| COC(=O)CN1CC1C(=O)OC (stereo unspecified) |  | 30% |  |
| COC(=O)[C@H]1O[C@H]1C(=O)OC | < 10% |  |  |
| CC(C)C[C@@H]1O[C@@H]1[C@H](Cc1ccccc1)NC(=O)OC(C)(C)C | < 10% |  |  |
| C[C@H]1O[C@H]1C(=O)N[C@H](Cc1ccccc1)C(=O)OCc1ccccc1 | < 10% |  |  |
| CC1C(C(=O)N[C@@H](Cc2ccccc2)C(=O)OCc2ccccc2)N1Cc1ccccc1 (stereo partly specified) |  | 34% |  |
| COC(=O)C1CN1[C@@H](CCSC)C(=O)OC (stereo partly specified) |  | 28% |  |
| COC(=O)C1CN1CCCC[C@H](NC(=O)OCc1ccccc1)C(=O)OC (stereo partly specified) |  | 48% |  |
| COC(=O)C1CN1[C@@H](C)C(=O)OC (stereo partly specified) |  | 39% |  |
| COC(=O)C1(C(=O)OC)NC1C (stereo unspecified) | < 10% |  |  |
| O=C(N[C@@H](Cc1ccccc1)C(=O)OCc1ccccc1)C1C(c2ccccc2)N1Cc1ccccc1 (stereo partly specified) |  | 30% |  |
| COC(=O)[C@H]1N[C@H]1C(=O)OC | < 10% |  |  |

| SMILES | inhibition [1] | inhibition [2] | other results |
| --- | --- | --- | --- |
| CCOC(=O)[C@H]1N[C@H]1C(=O)OCC | < 10% |  |  |
| CCOC(=O)C1OC1C(=O)N[C@@H](Cc1ccccc1)C(=O)OCc1ccccc1 (stereo partly specified) |  | 22% |  |
| CCOC(=O)[C@H]1N[C@@H]1C(=O)NCC(=O)NCC(=O)OCc1ccccc1 |  | 54% | inhibition [3]: 75% |
| COC(=O)C1CN1[C@H](C(=O)OCc1ccccc1)C(C)C (stereo partly specified) |  | 20% |  |
| C[C@H]1O[C@H]1C(=O)N[C@@H](Cc1ccccc1)C(=O)OCc1ccccc1 |  | 15% |  |
| CC(C)(C)OC(=O)N[C@H](C(=O)N1[C@H](C(=O)OCc2ccccc2)[C@H]1C(=O)OCc1ccccc1)N1CCCCC1 |  | 29% | Ki [4]: 6.4 µM |
| CC(C)[C@H](NC(=O)[C@@H]1O[C@@H]1C)C(=O)OCc1ccccc1 |  | 10% |  |
| CCOC(=O)[C@H]1[C@H](C(=O)OCC)N1C(=O)[C@@H](NC(=O)OC(C)(C)C)C(C(C)C)N1CCC1 (stereo partly specified) |  | 16% | Ki [4]: 4.8 µM |
| C[C@H]1O[C@H]1C(=O)O | < 10% |  |  |
| C[C@@H]1O[C@@H]1C(=O)N[C@H](Cc1ccccc1)C(=O)OCc1ccccc1 | < 10% |  |  |
| COC(=O)C1CN1[C@@H](CC(C)C)C(=O)OCc1ccccc1 (stereo partly specified) |  | 34% |  |
| COC(=O)C1CN1[C@H](C(=O)OC)C(C)C (stereo partly specified) |  | 30% |  |
| C[C@@H]1O[C@@H]1C(=O)N[C@H](Cc1ccccc1)C(=O)O | < 10% |  |  |
| COC(=O)C1C(c2ccccc2)N1Cc1ccccc1 (stereo unspecified) | < 10% |  |  |
| COC(=O)C1CN1[C@@H](CC(=O)OCc1ccccc1)C(=O)OCc1ccccc1 (stereo partly specified) |  | 28% |  |
| COC(=O)C1CN1CC(=O)OCc1ccccc1 (stereo unspecified) |  | 26% |  |
| CC(C)[C@H](NC(=O)C1C(c2ccccc2)N1Cc1ccccc1)C(=O)OCc1ccccc1 (stereo partly specified) |  | 22% |  |
| COC(=O)C1(C(=O)OC)C(C)N1C(=O)OC(C)(C)C (stereo unspecified) | < 10% |  |  |
| CC[C@H](C)[C@@H](C(=O)OCc1ccccc1)N1CC1C(=O)OC (stereo partly specified) |  | 30% |  |
